D1 mod: D1 CRE-luciferase signal change, two-sided – cell-based, HEK293 D1, dopamine EC30, D1 allosteric modulator project, primary screen; dopamine EC30 potentiation; actives deviate in either direction; B-score at 10 µM; 5.9% of 58,000 active; AID 641, 2007;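 active means luminescence count or its row- and column-corrected plate score outside the 99.7% band of the plate's sample wells, on either side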
Htt clearance: clearance of mutant huntingtin inclusions, primary screen, imaging, HeLa Exon1htt(103Q)mCFP, confocal imaging; aggregate imaging; zero = plate's median compound well; inhibition, % at 1.5 µM; 0.42% of 47,000 active; AID 853, 2007;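 active means inhibition of aggregate fluorescence above about 70%, also judged a hit by eye on the cell image, limit read from the data, passing the limit was not always enough; inconclusive means no rule stated for this call; inactive means not judged a hit on image review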;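 further: cells exposed to compound for three days before fixation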
M1 antag: antagonists of rat M1 muscarinic receptor; Muscarinic acetylcholine receptor M1 (Rattus norvegicus), P08482; CHO-M1 cells, Fluo-4 calcium, ACh EC80 antagonist mode; hits give low values; B-score at 10 µM; 3.4% of 64,000 active; AID 628, 2007;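 active means calcium fluorescence response, raw or row-and-column corrected B-score, differing from the plate sample mean either way at a set confidence level, mostly lower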
Target sequence (P08482 whole entry, looked up): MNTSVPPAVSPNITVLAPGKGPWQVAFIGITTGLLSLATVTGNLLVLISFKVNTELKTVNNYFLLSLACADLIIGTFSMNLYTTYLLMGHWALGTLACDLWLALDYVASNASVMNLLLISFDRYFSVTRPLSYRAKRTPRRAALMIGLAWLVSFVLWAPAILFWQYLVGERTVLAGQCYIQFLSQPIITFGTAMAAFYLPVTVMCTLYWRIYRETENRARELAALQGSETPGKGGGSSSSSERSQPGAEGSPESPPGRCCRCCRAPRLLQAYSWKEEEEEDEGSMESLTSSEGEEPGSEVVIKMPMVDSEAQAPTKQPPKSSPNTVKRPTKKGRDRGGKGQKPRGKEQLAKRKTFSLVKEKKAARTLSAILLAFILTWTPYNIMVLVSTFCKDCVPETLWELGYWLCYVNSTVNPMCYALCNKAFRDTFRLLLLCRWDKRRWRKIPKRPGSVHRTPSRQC
SF1 activator: activators of human SF-1, primary screen, cell-based, CHO-K1, Gal4-SF-1 LBD, luciferase luminescence; CHO-K1 Gal4-SF-1 LBD luciferase reporter; % increase over DMSO SF-1-specific signal; Steroidogenic factor 1 (Homo sapiens), Q13285; AID 522, 2006; activation, % at 10 µM; 1.9% of 65,000 active;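 active means activation above the mean activation of all tested compounds plus 3 SD, cut at about 50% in these data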
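Assay system: CHO-K1 cells co-transfected with Gal4 DBD–human SF-1 LBD, 5xGal4 luciferase reporter / Input: 4,000 cells per well / Incubation: 20 h compound exposure at 37 °C after 1 h cell settling / Detection: SteadyLite luciferase luminescence / Control set: DMSO negative control and −SF1 background wells / Replication: one test per compound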
M1 agonist: M1 muscarinic receptor agonists, primary screen, CHO-M1 cells, Fluo-4 calcium, agonist mode | Muscarinic acetylcholine receptor M1 | Fluo-4 calcium fluorescence; hits give high values | B-score at 10 µM | 3% of 64,000 active | AID 626, 2007;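 active means fluorescence rise, raw or as B-score row- and column-corrected plate score, outside the 99.7% band of its plate's samples, either direction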
RORa activator: activators of orphan receptor RORA, primary screen, cell-based, luminescence | CHO-K1 Gal4-RORA LBD luciferase reporter; percent increase over mock-subtracted basal signal | activation, % at 10 µM | 1.5% of 65,000 active;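 active means activation above the mean of all tested compounds plus 3 SD, cut at about 49% in these data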
Large screens that a line does not name were inactive. Shown are actives, neighbours in structure and some others; about 11% of the full set was active somewhere.

O=C(NCc1cccs1)c1cc2c(s1)-c1ccccc1OC2	RORa activator 53.1
COc1ccc(N2CCN(c3nc4c(c(=O)[nH]c(=O)n4C)n3CCCc3ccccc3)CC2)cc1	none (no result: Htt clearance)
Clc1ccc2nc(CSc3nc4ccccc4o3)cn2c1	SF1 activator 50.2 (no result: D1 mod, Htt clearance)
COc1ccc(NC(=O)Nc2cc(C)ccc2OC(F)F)c(OC)c1	M1 antag 2.02
O=C(COC(=O)CCC(=O)c1ccc2c(c1)OCCO2)NCc1ccc2c(c1)OCO2	none (no result: Htt clearance)
CCOc1cc(C)nc(NCc2ccccc2)n1	none (no result: D1 mod, M1 antag, SF1 activator, M1 agonist, RORa activator)
CCOC(=O)c1ccccc1NC(=O)CN(c1cccc(OC)c1)S(C)(=O)=O	none (no result: Htt clearance, M1 antag, M1 agonist)
COc1ccc(OC)c(-n2c(-c3cc(-c4ccc(F)cc4)n[nH]3)n[nH]c2=S)c1	none (no result: D1 mod, M1 antag, SF1 activator, M1 agonist, RORa activator)
Cn1c(NC(=O)CCc2ccccc2)cc(=O)n(C)c1=O	SF1 activator 56, RORa activator 60 (no result: Htt clearance)
O=C1C2C3C=CC(C3)C2C(=O)N1c1ccc(-c2nc3ccccc3o2)cc1 (configuration not stated)	RORa activator 73 (no result: Htt clearance)
Cc1nc2ccc(S(=O)(=O)NC(C(=O)NCc3ccco3)C(C)C)cc2s1 (configuration not stated)	none (no result: Htt clearance)
CCOC(=O)C1CCN(Cc2c(F)cccc2Cl)CC1	none
Cc1ccc2nsnc2c1S(=O)(=O)N(Cc1cc2cccc(C)c2[nH]c1=O)CC1CCCO1 (configuration not stated)	D1 mod -5.1, M1 antag -3.2, M1 agonist 13 (no result: Htt clearance)
CC1(C)CC(=O)CC(C)(C)N1OC(=O)c1ccncc1	none
Cn1c(=O)oc2cc(S(=O)(=O)N3CCCC(C(=O)N4CC=C(c5ccccc5)CC4)C3)ccc21 (configuration not stated)	M1 agonist 3.37 (no result: Htt clearance)
Cc1ccc(C(=O)CSc2nnc(-c3ccco3)n2CC2CCCO2)cc1 (configuration not stated)	M1 antag 1.9 (no result: D1 mod)
O=C(/C=C\Nc1cccc(F)c1)c1ccc2c(c1)OCO2	D1 mod -6.87, Htt clearance 83.6
O=C(NCCN1C(=O)C2C3C=CC(C3)C2C1=O)Nc1ccc(Br)cc1 (configuration not stated)	SF1 activator 83.7, RORa activator 84.3 (no result: Htt clearance)
CC(C)=CC(=O)Nc1ccc2c(c1)OCO2	D1 mod -5.23
CCOc1ccc(-c2nnn(CC(=O)NCc3ccc4c(c3)OCO4)n2)cc1	Htt clearance 76 (no result: D1 mod, M1 antag, SF1 activator, M1 agonist, RORa activator)
O=c1c(-c2ccc(F)cc2)coc2c3c(ccc12)OCCO3	SF1 activator 62.7
CN(C(=O)c1cccnc1)c1nnc(-c2ccccn2)s1	SF1 activator 69.9
CN(C(=O)c1cccnc1)c1nnc(-c2cnccn2)s1	none
Cc1cn(C(=O)c2cccc(Br)c2)c(C)n1	D1 mod 8 (no result: Htt clearance)
CCOCCCn1c(=NC(C)=O)c(C(=O)OCC)cc2c(=O)n3ccccc3nc21	none
Cn1c(CSc2nc3ccccc3s2)nc2ccccc21	SF1 activator 71
Cn1c(Cn2c(=O)sc3ccccc32)nnc1SCC(=O)Nc1ccc2c(c1)OCO2	none (no result: Htt clearance)
CCOC(=O)c1c(C)[nH]c(C(=O)COC(=O)c2ccc(N3CCCC3=O)cc2)c1C	none (no result: Htt clearance)
CC1(C)CC(=O)C2=C(C1)OC1=C(C(=O)CC(C)(C)C1)C2c1ccc(O)cc1O	M1 agonist 158
C=CCc1ccccc1OCC(O)CN1CCN(c2ccccc2F)CC1 (configuration not stated)	D1 mod -4.6
COC(=O)/C=c1\sc2ncnn2c1=O	none (no result: Htt clearance)
CCOc1nc(-c2ccccc2)ccc1-c1noc(COC)n1	none
CN(C)S(=O)(=O)c1ccc(C(=O)NCCOc2ccccc2)cc1	SF1 activator 56.3
Cn1c(C(=O)NCCc2c[nH]c3ccccc23)cc2sccc21	SF1 activator 78.8, RORa activator 73.9 (no result: Htt clearance)
COc1ccc(-c2cn3c(C)c(C(=O)Nc4ccncc4)sc3n2)cc1	D1 mod -3.34 (no result: Htt clearance)
O=C(CSCSCC(=O)Nc1ccc2c(c1)OCO2)Nc1ccc2c(c1)OCO2	none (no result: Htt clearance)
CCn1cc(C(=O)NCc2ccc3c(c2)OCO3)c(=O)c2ccc(C)nc21	D1 mod 4.34 (no result: Htt clearance)
COC(=O)c1ccc(NC(=O)Cn2nnc3ccccc32)cc1	SF1 activator 76
c1ccc(Nc2ncnc3c2oc2ccccc23)cc1	Htt clearance 72.5, SF1 activator 64.9
OCCn1c(-c2ccc3c(c2)OCO3)csc1=Nc1ccccc1	D1 mod -3.38, SF1 activator 50.6 (no result: Htt clearance)
O=C1CC(c2ccc(S(=O)(=O)N3CCN(c4ccccc4)CC3)cc2)CN1 (configuration not stated)	none
CCOc1ccccc1-c1nnc(SCC(=O)Nc2ccccc2)o1	none
Cc1cccc(N2C(=O)CC(Sc3nc(C)c4c(n3)CCCC4)C2=O)c1 (configuration not stated)	none
CCSc1ccccc1C(=O)Nc1cccnc1	none
COc1ccc(-n2c(SCC(=O)Nc3ccccc3)nc3c(c2=O)SCC3)cc1	none (no result: D1 mod, Htt clearance)
c1ccc(CN2CCN(c3nc(-c4ccccc4)nc(-n4ccnc4)n3)CC2)cc1	none
O=C(O)c1cc2c(s1)-c1ccccc1OC2	none (no result: D1 mod, Htt clearance)
COc1cc(CCC(=O)OCn2nnc3ccccc3c2=O)cc(OC)c1OC	M1 antag 2.65 (no result: Htt clearance)
CCOC(=O)C1=C(C)NC(=O)NC1c1ccc(OCCO)c(OC)c1 (configuration not stated)	none
CC(=O)c1ccc(Nc2nc(NCCO)nc(OC(C(F)(F)F)C(F)(F)F)n2)cc1	none (no result: D1 mod, M1 antag, SF1 activator, M1 agonist, RORa activator)
COc1ccc(S(=O)(=O)N(CC(=O)O)c2ccccc2)cc1	none
COc1ccccc1OCCCCCc1c(C)n[nH]c1C	none (no result: Htt clearance)
CC(O)c1nc2ccccc2n1Cc1nnc(-c2ccc(Cl)cc2)o1 (configuration not stated)	D1 mod -4.6 (no result: Htt clearance)
CCn1cc(C(=O)N2CC(C)CC(C)C2)c(=O)c2cc(S(=O)(=O)N3CCOCC3)ccc21 (configuration not stated)	none (no result: Htt clearance)
COCC(C)NC(=O)c1noc2c1CCc1cc(OC)ccc1-2 (configuration not stated)	SF1 activator 67.6 (no result: Htt clearance)
c1ccc(-c2nnc(Cn3c4ccccc4c4nc5ccccc5nc43)o2)cc1	none
Cc1ccc(C2C(C#N)=C(N)Oc3n[nH]c(C)c32)cc1 (configuration not stated)	none
CCc1ccc(C(=O)NC2CCCCC2)s1	SF1 activator 59.0, RORa activator 55.3 (no result: Htt clearance)
CCc1ccc(NC(=O)c2cc(C)on2)cc1	D1 mod -3.13
O=c1c2[nH]c3ccccc3c2ncn1C1CCCCC1	RORa activator 61.1 (no result: Htt clearance)
Cn1ncc(C#N)c1NC(=O)C1CC(c2ccc(Cl)cc2)=NO1 (configuration not stated)	none (no result: D1 mod, M1 antag, SF1 activator, M1 agonist, RORa activator)
CCOC(=O)C1=C(C)Nc2ccc(C)cc2S1	none (no result: D1 mod, M1 antag, SF1 activator, M1 agonist, RORa activator)
Cc1ccc(C)n1C1CCS(=O)(=O)C1 (configuration not stated)	D1 mod -4.56
Cc1cc2c(cc(C(=O)N3CCC(C(=O)NC4CCCC4)CC3)n2Cc2c(F)cccc2Cl)o1	M1 agonist 6.2 (no result: D1 mod, Htt clearance)
COC(=O)c1ccc(N2C(=O)CC(SCCN)C2=O)cc1 (configuration not stated)	RORa activator 51.4
CCCC(c1nnnn1CCc1ccccc1)N1CCC(C(N)=O)CC1 (configuration not stated)	none (no result: D1 mod, M1 antag, SF1 activator, M1 agonist, RORa activator)
CCOC(=O)Cc1cn2c(=O)cc(CSCC(=O)Nc3ccc(C)c(C)c3)nc2s1	none (no result: Htt clearance)

From PubChem BioAssay
